According to ChEMBL document CHEMBL2380302, “Synthesis of 3-O-propargylated betulinic acid and its 1,2,3-triazoles as potential apoptotic agents” (Eur J Med Chem, 2013):
Calls of active or inactive are those of the source. No cut-off for these calls is given here.

What was measured:
HL-60 [1] = test: Induction of apoptosis in human HL60 cells assessed as DNA ladder formation at 5 uM after 6 hrs by DNA agarose gel electrophoresis; format: functional, cell-based
In short: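 HL-60 cells (2 × 10⁶/well/2 mL) were treated at 5 µM for 6 h, then pelleted and washed in PBS. DNA was extracted with phenol:chloroform:isoamyl alcohol and ethanol-precipitated. It was run on 1% agarose in TAE at 80 V for 1.5 h.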

HCT-15 [2] = test: Cytotoxicity against human HCT15 cells at 1 uM after 48 hrs by SRB assay; format: functional; conditions: HCT-15, 48 h, read-out: GI
HEp-2 [3] = test: Cytotoxicity against human Hep2 cells at 1 uM after 48 hrs by SRB assay; format: functional; conditions: HEp-2, 48 h, read-out: GI
THP-1 [4] = test: Inhibition of cell invasion in human THP1 cells at 1 to 30 uM after 24 hrs by wound-healing assay; format: functional, cell-based
In short: (§1)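 THP-1 monolayers (3×10⁵ cells/mL/well) were scratched with a pipette tip and washed three times with PBS. Test samples were added for 24 h, then fresh medium was added until the control wound healed. Wounds were imaged with a 10× objective at 0 h and 24 h. Migration was quantified as the distance between wound edges.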

THP-1 [5] = test: Inhibition of cell migration in human THP1 cells at 1 to 30 uM after 24 hrs by wound-healing assay; format: functional, cell-based; in short: as §1
HL-60 [6] = test: Induction of apoptosis in human HL60 cells assessed as DNA ladder formation at 20 to 30 uM after 24 hrs by DNA agarose gel electrophoresis; format: functional, cell-based
In short: (§2)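 DNA fragmentation assay in HL-60 cells (2 × 10⁶ cells/well) or CV-1 cells, treated for 24 h. Cells were lysed in Tris–HCl pH 8.0/NaCl/EDTA/Triton X-100 with proteinase K (200 µg/mL) at 50 °C for 1 h, then DNase-free RNase for 90 min. DNA was phenol:chloroform extracted and ethanol precipitated. Gels were 1% agarose in TAE at 80 V for 1.5 h. Camptothecin (5 µM, 6 h) served as positive control in HL-60.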

HL-60 [7] = test: Induction of apoptosis in human HL60 cells assessed as DNA ladder formation after 24 hrs by DNA agarose gel electrophoresis; format: functional; in short: as §2
CV-1 = test: Induction of apoptosis in african green monkey CV1 cells assessed as DNA ladder formation at 10 to 60 uM after 24 hrs by DNA agarose gel electrophoresis; format: cell-based; conditions: chlorocebus aethiops, cv-1, 24 h; in short: as §2
HL-60 [8] = test: Induction of apoptosis in human HL60 cells assessed as change in mitochondrial membrane potential after 24 hrs using rhodamine-123 staining by fluorescence based confocal microscopy analysis; format: functional, cell-based
In short: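 HL-60 cells (6 × 10⁴/mL/well) were treated for 24 h. Rhodamine-123 (1 µM) was added in serum-free medium 30 min before the end, in the dark. Cells were then washed and resuspended in PBS. Fluorescence loss was viewed by confocal microscopy with 488 nm laser excitation. Each experiment was done twice.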

THP-1 [9] = test: Inhibition of colony formation in human THP1 cells using crystal violet staining after 24 hrs by clonogenic assay; format: functional, cell-based
In short: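 THP-1 cells from log-phase culture were plated at clonogenic dilution. After 24 h they were treated for 24 h, then incubated for at least six potential divisions (colonies >50 cells). Colonies were fixed and stained with 6% glutaraldehyde plus 0.5% crystal violet for 30 min, washed with water and air-dried.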

HCT-15 [10] = test: Cytotoxicity against human HCT15 cells at 10 uM after 48 hrs by SRB assay; format: functional; conditions: HCT-15, 48 h, read-out: GI
SF-295 [11] = test: Cytotoxicity against human SF295 cells at 10 uM after 48 hrs by SRB assay; format: functional; conditions: SF-295, 48 h, read-out: GI
A549 [12] = test: Cytotoxicity against human A549 cells at 10 uM after 48 hrs by SRB assay; format: functional; conditions: A549, 48 h, read-out: GI
MCF7 [13] = test: Cytotoxicity against human MCF7 cells at 10 uM after 48 hrs by SRB assay; format: functional; conditions: MCF7, 48 h, read-out: GI
HEp-2 [14] = test: Cytotoxicity against human Hep2 cells at 10 uM after 48 hrs by SRB assay; format: functional; conditions: HEp-2, 48 h, read-out: GI
PC-3 [15] = test: Cytotoxicity against human PC3 cells at 10 uM after 48 hrs by SRB assay; format: functional; conditions: PC-3, 48 h, read-out: GI
DU-145 [16] = test: Cytotoxicity against human DU145 cells at 10 uM after 48 hrs by SRB assay; format: functional; conditions: DU-145, 48 h, read-out: GI
HL-60 [17] = test: Cytotoxicity against human HL60 cells at 10 uM after 48 hrs by SRB assay; format: functional; conditions: HL-60, 48 h, read-out: GI
THP-1 [18] = test: Cytotoxicity against human THP1 cells at 10 uM after 48 hrs by SRB assay; format: functional; conditions: THP-1, 48 h, read-out: GI
HCT-15 [19] = test: Cytotoxicity against human HCT15 cells at 30 uM after 48 hrs by SRB assay; format: functional; conditions: HCT-15, 48 h, read-out: GI
SF-295 [20] = test: Cytotoxicity against human SF295 cells at 30 uM after 48 hrs by SRB assay; format: functional; conditions: SF-295, 48 h, read-out: GI
A549 [21] = test: Cytotoxicity against human A549 cells at 30 uM after 48 hrs by SRB assay; format: functional; conditions: A549, 48 h, read-out: GI
MCF7 [22] = test: Cytotoxicity against human MCF7 cells at 30 uM after 48 hrs by SRB assay; format: functional; conditions: MCF7, 48 h, read-out: GI
HEp-2 [23] = test: Cytotoxicity against human Hep2 cells at 30 uM after 48 hrs by SRB assay; format: functional; conditions: HEp-2, 48 h, read-out: GI
PC-3 [24] = test: Cytotoxicity against human PC3 cells at 30 uM after 48 hrs by SRB assay; format: functional; conditions: PC-3, 48 h, read-out: GI
DU-145 [25] = test: Cytotoxicity against human DU145 cells at 30 uM after 48 hrs by SRB assay; format: functional; conditions: DU-145, 48 h, read-out: GI
HL-60 [26] = test: Cytotoxicity against human HL60 cells at 30 uM after 48 hrs by SRB assay; format: functional; conditions: HL-60, 48 h, read-out: GI
THP-1 [27] = test: Cytotoxicity against human THP1 cells at 30 uM after 48 hrs by SRB assay; format: functional; conditions: THP-1, 48 h, read-out: GI
HCT-15 [28] = test: Cytotoxicity against human HCT15 cells at 50 uM after 48 hrs by SRB assay; format: functional; conditions: HCT-15, 48 h, read-out: GI
SF-295 [29] = test: Cytotoxicity against human SF295 cells at 50 uM after 48 hrs by SRB assay; format: functional; conditions: SF-295, 48 h, read-out: GI
A549 [30] = test: Cytotoxicity against human A549 cells at 50 uM after 48 hrs by SRB assay; format: functional; conditions: A549, 48 h, read-out: GI
MCF7 [31] = test: Cytotoxicity against human MCF7 cells at 50 uM after 48 hrs by SRB assay; format: functional; conditions: MCF7, 48 h, read-out: GI
HEp-2 [32] = test: Cytotoxicity against human Hep2 cells at 50 uM after 48 hrs by SRB assay; format: functional; conditions: HEp-2, 48 h, read-out: GI
PC-3 [33] = test: Cytotoxicity against human PC3 cells at 50 uM after 48 hrs by SRB assay; format: functional; conditions: PC-3, 48 h, read-out: GI
HL-60 [34] = test: Cytotoxicity against human HL60 cells at 50 uM after 48 hrs by SRB assay; format: functional; conditions: HL-60, 48 h, read-out: GI
DU-145 [35] = test: Cytotoxicity against human DU145 cells at 50 uM after 48 hrs by SRB assay; format: functional; conditions: DU-145, 48 h, read-out: GI
THP-1 [36] = test: Cytotoxicity against human THP1 cells at 50 uM after 48 hrs by SRB assay; format: functional; conditions: THP-1, 48 h, read-out: GI
HCT-15 [37] = test: Cytotoxicity against human HCT15 cells after 48 hrs by SRB assay; format: functional, cell-based; conditions: HCT-15, 48 h
A549 [38] = test: Cytotoxicity against human A549 cells after 48 hrs by SRB assay; format: functional, cell-based; conditions: A549, 48 h
SF-295 [39] = test: Cytotoxicity against human SF295 cells after 48 hrs by SRB assay; format: functional, cell-based; conditions: SF-295, 48 h
MCF7 [40] = test: Cytotoxicity against human MCF7 cells after 48 hrs by SRB assay; format: functional, cell-based; conditions: MCF7, 48 h
HEp-2 [41] = test: Cytotoxicity against human Hep2 cells after 48 hrs by SRB assay; format: functional, cell-based; conditions: HEp-2, 48 h
PC-3 [42] = test: Cytotoxicity against human PC3 cells after 48 hrs by SRB assay; format: functional, cell-based; conditions: PC-3, 48 h
DU-145 [43] = test: Cytotoxicity against human DU145 cells after 48 hrs by SRB assay; format: functional, cell-based; conditions: DU-145, 48 h
HL-60 [44] = test: Cytotoxicity against human HL60 cells after 48 hrs by SRB assay; format: functional, cell-based; conditions: HL-60, 48 h
THP-1 [45] = test: Cytotoxicity against human THP1 cells after 48 hrs by SRB assay; format: functional, cell-based; conditions: THP-1, 48 h

CC[C@@]1(O)C(=O)OCc2c1cc1n(c2=O)Cc2cc3ccccc3nc2-1
Activity (HL-60 [1]): Active

CO[C@@]12[C@H](COC(N)=O)C3=C(C(=O)C(C)=C(N)C3=O)N1C[C@@H]1N[C@@H]12 [MITOMYCIN]
inhibition of growth at 1 µM (HCT-15 [2]): 76%
inhibition of growth at 1 µM (HEp-2 [3]): 68%

C=C(C)[C@@H]1CC[C@]2(C(=O)O)CC[C@]3(C)[C@H](CC[C@@H]4[C@@]5(C)CC[C@H](OCc6cn(-c7ccccc7C#N)nn6)C(C)(C)[C@@H]5CC[C@]43C)[C@@H]12
inhibition (THP-1 [4]): Active
inhibition (THP-1 [5]): Active
Activity (HL-60 [6]): Active
Activity (HL-60 [7]): Dose-dependent effect
MED (HL-60 [7]): 20 µM
Activity (CV-1): Non-toxic
Activity (HL-60 [8]): Dose-dependent effect
inhibition (THP-1 [9]): Dose-dependent effect
inhibition of growth at 10 µM (HCT-15 [10]): 40%
inhibition of growth at 10 µM (SF-295 [11]): 45%
inhibition of growth at 10 µM (A549 [12]): 60%
inhibition of growth at 10 µM (MCF7 [13]): 60%
inhibition of growth at 10 µM (HEp-2 [14]): 45%
inhibition of growth at 10 µM (PC-3 [15]): 34%
inhibition of growth at 10 µM (DU-145 [16]): 32%
inhibition of growth at 10 µM (HL-60 [17]): 65%
inhibition of growth at 10 µM (THP-1 [18]): 50%
inhibition of growth at 30 µM (HCT-15 [19]): 61%
inhibition of growth at 30 µM (SF-295 [20]): 66%
inhibition of growth at 30 µM (A549 [21]): 74%
inhibition of growth at 30 µM (MCF7 [22]): 81%
inhibition of growth at 30 µM (HEp-2 [23]): 59%
inhibition of growth at 30 µM (PC-3 [24]): 71%
inhibition of growth at 30 µM (DU-145 [25]): 65%
inhibition of growth at 30 µM (HL-60 [26]): 90%
inhibition of growth at 30 µM (THP-1 [27]): 89%
inhibition of growth at 50 µM (HCT-15 [28]): 89%
inhibition of growth at 50 µM (SF-295 [29]): 71%
inhibition of growth at 50 µM (A549 [30]): 79%
inhibition of growth at 50 µM (MCF7 [31]): 97%
inhibition of growth at 50 µM (HEp-2 [32]): 68%
inhibition of growth at 50 µM (PC-3 [33]): 86%
inhibition of growth at 50 µM (HL-60 [34]): 98%
inhibition of growth at 50 µM (DU-145 [35]): 84%
inhibition of growth at 50 µM (THP-1 [36]): 92%
IC50 (HCT-15 [37]): 20 µM
IC50 (A549 [38]): 5 µM
IC50 (SF-295 [39]): 15 µM
IC50 (MCF7 [40]): 4.8 µM
IC50 (HEp-2 [41]): 12 µM
IC50 (PC-3 [42]): 14 µM
IC50 (DU-145 [43]): 18 µM
IC50 (HL-60 [44]): 2.5 µM
IC50 (THP-1 [45]): 4.5 µM
